In ChEMBL document CHEMBL1177847, “Combating oxidative stress in epilepsy: design, synthesis, quantum chemical studies and anticonvulsant evaluation of 1-(substituted benzylidene/ethylidene)-4-(naphthalen-1-yl)semicarbazides” (Eur J Med Chem, 2010):
Activity calls are given as the source filed them. The rule behind the calls is not given here.

Legend:
Mus musculus [1] = experiment: Anticonvulsant activity against maximal electroshock-induced seizures in ip dosed Swiss albino mouse assessed as minimum effective dose after 4 hrs; assay type: functional; details: read-out: MED
Method in brief: (§1)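 Male Swiss albino mice (18–25 g) received the compound suspended in 5% gum acacia/water, i.p. at 30, 100 and 300 mg/kg (one to four animals per dose). Maximal electroshock was applied at 0.5 and 4 h. Protection meant abolition of the hind limb tonic extensor component. The lowest dose protecting half or more of the mice was recorded.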

Mus musculus [2] = experiment: Anticonvulsant activity against subcutaneous pentylenetetrazole-induced seizures in Swiss albino mouse at 300 mg/kg, ip after 4 hrs; assay type: functional, organism-based; parameters: dose 300 mg/kg
Method in brief: (§2)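 Male Swiss albino mice (18–25 g) were dosed i.p. with the compound in 5% gum acacia/water at 30, 100 or 300 mg/kg. Thirty minutes later they received PTZ 85 mg/kg (CD97) and were watched for seizures over 4 h. Readings at 0.5 and 4 h gave the lowest dose active in half or more of the animals. Myoclonic jerks were noted separately.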

Mus musculus [3] = experiment: Anticonvulsant activity against subcutaneous pentylenetetrazole-induced seizures in ip dosed Swiss albino mouse assessed as minimum effective dose after 0.5 hrs; assay type: functional; details: read-out: MED; method in brief: as §2
Mus musculus [4] = experiment: Anticonvulsant activity against maximal electroshock-induced seizures in Swiss albino mouse at 300 mg/kg, ip after 0.5 hrs; assay type: functional, organism-based; parameters: dose 300 mg/kg; method in brief: as §1
Mus musculus [5] = experiment: Neurotoxicity in ip dosed Swiss albino mouse assessed as minimum dose required to cause impair in motor coordination after 0.5 hrs by rotarod test; assay type: toxicity, organism-based; details: in vivo
Method in brief: (§3)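 Rotarod motor-impairment test in male Swiss albino mice dosed i.p. at 30, 100 or 300 mg/kg in 5% gum acacia/water. Mice that fell off the rotating rod within 30 s during pretraining were excluded. The dose at which animals fell off was recorded at 0.5 and 4 h.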

Mus musculus [6] = experiment: Neurotoxicity in ip dosed Swiss albino mouse assessed as impair in motor coordination at 300 mg/kg, ip after 4 hrs by rotarod test; assay type: toxicity, organism-based; parameters: dose 300 mg/kg, route intraperitoneal; details: in vivo; method in brief: as §3
Mus musculus [7] = experiment: Restoration of GSH level in subcutaneous pentylenetetrazole treated Swiss albino mouse brain assessed per gram of tissue at 100 mg/kg, ip after 4 hrs; assay type: functional; details: route intraperitoneal
Method in brief: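 Brains were taken from PTZ-treated mice 4 h after 100 mg/kg i.p. dosing. Tissue was deproteinized with an equal volume of 10% TCA for 2 h at 4 °C and centrifuged at 2000 g for 15 min. The supernatant was mixed with 0.4 M Tris (pH 8.9) containing 0.02 M EDTA, and 0.01 M DTNB was added before spectrophotometric reading. n = 6.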

Mus musculus [8] = experiment: Restoration of SOD activity in subcutaneous pentylenetetrazole treated Swiss albino mouse brain assessed per mg of protein at 100 mg/kg, ip after 4 hrs; assay type: functional; details: route intraperitoneal
Method in brief: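 The ethanol phase of an ethanol/chloroform (5:3) extract of brain supernatant was used, from PTZ-treated mice 4 h after 100 mg/kg i.p. Superoxide was generated by xanthine–xanthine oxidase at pH 10.2 with NBT, 20 min at 25 °C. The reaction was stopped with CuCl2 and read at 560 nm. One unit gives 50% inhibition of NBT reduction; results are expressed as U/mg protein. n = 6.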

Mus musculus [9] = experiment: Neurotoxicity in ip dosed Swiss albino mouse assessed as impair in motor coordination at 300 mg/kg, ip after 0.5 hrs by rotarod test; assay type: toxicity, organism-based; parameters: dose 300 mg/kg, route intraperitoneal; details: in vivo; method in brief: as §3
Mus musculus [10] = experiment: Anticonvulsant activity against maximal electroshock-induced seizures in ip dosed Swiss albino mouse assessed as minimum effective dose after 0.5 hrs; assay type: functional; details: read-out: MED; method in brief: as §1
Mus musculus [11] = experiment: Anticonvulsant activity against subcutaneous pentylenetetrazole-induced seizures in ip dosed Swiss albino mouse assessed as minimum effective dose after 4 hrs; assay type: functional; details: read-out: MED; method in brief: as §2
Mus musculus [12] = experiment: Restoration of GSH peroxidase activity in subcutaneous pentylenetetrazole treated Swiss albino mouse brain assessed per mg of protein at 100 mg/kg, ip after 4 hrs; assay type: functional; details: route intraperitoneal
Method in brief: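 Brain homogenate came from PTZ-treated mice 4 h after 100 mg/kg i.p. dosing, using the 10500 × g supernatant. Samples were equilibrated 5 min at 25 °C, started with H2O2, and A340 was followed for 5 min. n = 6.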

Mus musculus [13] = experiment: Reduction of lipid peroxidation in subcutaneous pentylenetetrazole treated Swiss albino mouse brain assessed reduction of malondialdehyde level per mg of protein at 100 mg/kg, ip after 4 hrs by TBARS assay; assay type: functional; details: route intraperitoneal
Method in brief: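 PTZ-treated mice were dosed at 100 mg/kg i.p. and decapitated 4 h after the last injection. Brains were homogenized in four volumes of ice-cold 50 mM Tris-HCl, pH 7.4, and spun at 3000 × g for 15 min. TBARS in the supernatant was read at 532 nm in the upper organic layer and expressed as nmol MDA/mg protein. n = 6, mean ± S.E.M.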

Mus musculus [14] = experiment: Neurotoxicity in ip dosed Swiss albino mouse assessed as minimum dose required to cause impair in motor coordination after 4 hrs by rotarod test; assay type: toxicity, organism-based; details: in vivo; method in brief: as §3
Mus musculus [15] = experiment: Anticonvulsant activity against maximal electroshock-induced seizures in Swiss albino mouse at 300 mg/kg, ip after 4 hrs; assay type: functional, organism-based; parameters: dose 300 mg/kg; method in brief: as §1
Mus musculus [16] = experiment: Toxicity in subcutaneous pentylenetetrazole-induced Swiss albino mouse assessed as death at 30 to 300 mg/kg, ip after 4 hrs; assay type: organism-based; parameters: dose 30-300 mg/kg
Method in brief: (§4)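 Male Swiss albino mice (18–25 g) given compound suspended in 5% gum acacia/water, i.p. at 30, 100 or 300 mg/kg, one to four animals per dose. PTZ at 85 mg/kg was injected 30 min after compound. Animals were examined 0.5 and 4 h after administration, and death following tonic extension was noted. The maximum dose was 300 mg/kg.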

Mus musculus [17] = experiment: Toxicity in subcutaneous pentylenetetrazole-induced Swiss albino mouse assessed as death at 30 to 300 mg/kg, ip after 0.5 hrs; assay type: organism-based; parameters: dose 30-300 mg/kg; method in brief: as §4
Mus musculus [18] = experiment: Anticonvulsant activity against subcutaneous pentylenetetrazole-induced seizures in Swiss albino mouse at 300 mg/kg, ip after 0.5 hrs; assay type: functional, organism-based; parameters: dose 300 mg/kg; method in brief: as §2
Mus musculus [19] = experiment: Toxicity in subcutaneous pentylenetetrazole-induced Swiss albino mouse assessed as myoclonic jerks at 300 mg/kg, ip after 0.5 hrs; assay type: organism-based; parameters: dose 300 mg/kg; method in brief: as §2
Mus musculus [20] = experiment: Toxicity in subcutaneous pentylenetetrazole-induced Swiss albino mouse assessed as myoclonic jerks at 100 mg/kg, ip after 0.5 hrs; assay type: organism-based; parameters: dose 100 mg/kg; method in brief: as §2

| SMILES | minimal effective dose (Mus musculus [1]) [mg/kg] | Activity (Mus musculus [2]) | minimal effective dose (Mus musculus [3]) [mg/kg] | Activity (Mus musculus [4]) | Activity (Mus musculus [5]) [mg/kg] | Activity (Mus musculus [6]) | Activity (Mus musculus [7]) [µg] | Activity (Mus musculus [8]) [U] | Activity (Mus musculus [9]) | minimal effective dose (Mus musculus [10]) [mg/kg] | minimal effective dose (Mus musculus [11]) [mg/kg] | Activity (Mus musculus [12]) [U] | Activity (Mus musculus [13]) [nmol] | Activity (Mus musculus [14]) [mg/kg] | Activity (Mus musculus [15]) | Activity (Mus musculus [16]) | Activity (Mus musculus [17]) | Activity (Mus musculus [18]) | Activity (Mus musculus [19]) | Activity (Mus musculus [20]) |
| --- | --- | --- | --- | --- | --- | --- | --- | --- | --- | --- | --- | --- | --- | --- | --- | --- | --- | --- | --- | --- |
| COc1ccc(OC)c(/C=N/NC(=O)Nc2cccc3ccccc23)c1 | 300 | inactive | 300 | inactive | 300 | Non-toxic | – | – | – | – | – | – | – | – | – | – | – | – | – | – |
| O=C(N/N=C/c1ccc(Cl)cc1Cl)Nc1cccc2ccccc12 | 100 | – | 300 | – | – | – | 21.35 | 1.69 | Non-toxic | 100 | 300 | 1.65 | 2.78 | 300 | – | – | – | – | – | – |
| CCC1(C)CC(=O)NC1=O (centres undefined) [ETHOSUXIMIDE] | – | inactive | 300 | inactive | – | Non-toxic | – | – | Non-toxic | – | – | – | – | – | inactive | – | – | – | – | – |
| O=C(N/N=C/c1ccc(F)cc1)Nc1cccc2ccccc12 | 300 | – | 300 | inactive | – | – | – | – | Non-toxic | – | – | – | – | 100 | – | Toxic | – | – | – | – |
| NC(=O)N1c2ccccc2C=Cc2ccccc21 [CARBAMAZEPINE] | 100 | – | 100 | – | 100 | – | – | – | – | 30 | 300 | – | – | 300 | – | – | – | – | – | – |
| O=C(N/N=C/c1ccccc1)Nc1cccc2ccccc12 | – | inactive | – | – | 100 | – | – | – | – | 300 | – | – | – | 100 | inactive | – | Toxic | – | – | – |
| C/C(=N\NC(=O)Nc1cccc2ccccc12)c1ccccc1 | – | inactive | – | – | 100 | Non-toxic | – | – | – | 300 | – | – | – | – | inactive | – | – | inactive | – | – |
| C/C(=N\NC(=O)Nc1cccc2ccccc12)c1ccc(Cl)cc1Cl | 300 | – | – | inactive | – | – | – | – | Non-toxic | – | 300 | – | – | 300 | – | – | – | – | Toxic | – |
| O=C(N/N=C/c1ccc([N+](=O)[O-])cc1)Nc1cccc2ccccc12 | 300 | – | – | – | – | – | 16.76 | 1.73 | Non-toxic | 300 | 300 | 1.47 | 3.39 | 300 | – | – | – | – | – | Toxic |
| C/C(=N\NC(=O)Nc1cccc2ccccc12)c1ccc(Cl)cc1 | 300 | inactive | 300 | inactive | 300 | Non-toxic | – | – | – | – | – | – | – | – | – | – | – | – | – | – |
| O=C(N/N=C/c1ccc(O)cc1)Nc1cccc2ccccc12 | – | inactive | – | – | 100 | – | – | – | – | 100 | – | – | – | 300 | inactive | – | – | inactive | – | – |
| CCCC(CCC)C(=O)O [VALPROIC ACID] | – | inactive | 300 | inactive | – | Non-toxic | 22.14 | 1.82 | Non-toxic | – | – | 2.19 | 1.96 | – | inactive | – | – | – | – | – |
